Data as given in ChEMBL document CHEMBL4138056, “T- and B-cell immunosuppressive activity of novel α-santonin analogs with humoral and cellular immune response in Balb/c mice” (Medchemcomm, 2017).

Legend:
Murine T-cell line [1] = experiment: Cytotoxicity against Balb/c mouse T cells assessed as decrease in cell survival at 1 uM by MTT assay; assay type: cell-based
How it was run: (§1)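 Balb/c splenocytes (RBC lysed with tris-ammonium chloride, trypan blue viability) seeded at 1×10^6 cells/mL with Con A or LPS (10 μg/mL each) and test agent at 1, 10 or 100 μM for 48 h at 37 °C, 5% CO2; MTT added for 4 h, formazan dissolved in DMSO, OD 540 nm. Cytotoxicity scored +/−; triplicate, three separate experiments.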

Murine T-cell line [2] = experiment: Cytotoxicity against Balb/c mouse T cells assessed as decrease in cell survival at 10 uM by MTT assay; assay type: cell-based; how it was run: as §1
Murine T-cell line [3] = experiment: Immunosuppressive activity in Balb/c mouse T cells assessed as inhibition of ConA-induced cell proliferation at 1 uM after 48 hrs by MTT assay relative to control
B-cell line [4] = experiment: Immunosuppressive activity in Balb/c mouse B cells assessed as inhibition of LPS-induced cell proliferation at 1 uM after 48 hrs by MTT assay relative to control; assay type: functional
How it was run: (§2)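 Balb/c spleen single-cell suspension, RBCs lysed with tris-ammonium chloride, viability by trypan blue; 1×10^6 cells/mL stimulated with LPS (10 μg/mL) for B cells, test agent 1, 10 or 100 μM, 48 h at 37 °C, 5% CO2. MTT 4 h, DMSO solubilization, OD 540 nm; % change vs mitogen control; triplicate, three separate experiments.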

Murine T-cell line [5] = experiment: Cytotoxicity against Balb/c mouse T cells assessed as decrease in cell survival at 100 uM by MTT assay; assay type: cell-based; how it was run: as §1
B-cell line [6] = experiment: Cytotoxicity against Balb/c mouse B cells assessed as decrease cell survival at 1 uM by MTT assay; assay type: cell-based; how it was run: as §1
B-cell line [7] = experiment: Immunosuppressive activity in Balb/c mouse B cells assessed as inhibition of LPS-induced cell proliferation at 10 uM after 48 hrs by MTT assay relative to control; assay type: functional; how it was run: as §2
Murine T-cell line [8] = experiment: Immunosuppressive activity in Balb/c mouse T cells assessed as inhibition of ConA-induced cell proliferation at 100 uM after 48 hrs by MTT assay relative to control
B-cell line [9] = experiment: Cytotoxicity against Balb/c mouse B cells assessed as decrease cell survival at 10 uM by MTT assay; assay type: cell-based; how it was run: as §1
B-cell line [10] = experiment: Immunosuppressive activity in Balb/c mouse B cells assessed as inhibition of LPS-induced cell proliferation at 100 uM after 48 hrs by MTT assay relative to control; assay type: functional; how it was run: as §2
Murine T-cell line [11] = experiment: Immunosuppressive activity in Balb/c mouse T cells assessed as inhibition of ConA-induced cell proliferation at 10 uM after 48 hrs by MTT assay relative to control
B-cell line [12] = experiment: Cytotoxicity against Balb/c mouse B cells assessed as decrease cell survival at 100 uM by MTT assay; assay type: cell-based; how it was run: as §1

Row | SMILES | Activity (Murine T-cell line [1]) | Activity (Murine T-cell line [2]) | inhibition at 1 µM (Murine T-cell line [3]) [%] | inhibition at 1 µM (B-cell line [4]) [%] | Activity (Murine T-cell line [5]) | Activity (B-cell line [6]) | inhibition at 10 µM (B-cell line [7]) [%] | inhibition at 100 µM (Murine T-cell line [8]) [%] | Activity (B-cell line [9]) | inhibition at 100 µM (B-cell line [10]) [%] | inhibition at 10 µM (Murine T-cell line [11]) [%] | Activity (B-cell line [12])
1 | CC(=O)Oc1cc(C)c2c(c1C)[C@@H]1OC(=O)[C@@H](C)[C@@H]1CC2 | Non-Toxic | Non-Toxic | 39.7 | 51.8 | Toxic | Non-Toxic | 44.3 | 63 | Non-Toxic | 68 | 45.2 | Toxic
2 | CCC(=O)Oc1cc(C)c2c(c1C)[C@@H]1OC(=O)[C@@H](C)[C@@H]1CC2 | Toxic | Toxic | 11.7 | 20 | Toxic | Toxic | 43 | 41 | Toxic | 69 | 33 | Toxic
3 | Cc1cc(OC(=O)CCC(=O)O)c(C)c2c1CC[C@H]1[C@H](C)C(=O)O[C@@H]21 | Non-Toxic | Toxic | 29.4 | 33.3 | Toxic | Non-Toxic | 42.7 | 61.7 | Toxic | 5.2 | 53.4 | Toxic
4 | COc1ccc(NC(=O)CCC(=O)Oc2cc(C)c3c(c2C)[C@@H]2OC(=O)[C@@H](C)[C@@H]2CC3)cc1 | Non-Toxic | Non-Toxic | 1 | 17.7 | Toxic | Non-Toxic | 52 | 58 | Non-Toxic | 68 | 35 | Toxic
5 | Cc1cc(OC(=O)CCC(=O)Nc2ccccc2Cl)c(C)c2c1CC[C@H]1[C@H](C)C(=O)O[C@@H]21 | Non-Toxic | Non-Toxic | 13 | 27.7 | Non-Toxic | Non-Toxic | 51 | 56 | Non-Toxic | 69 | 45 | Non-Toxic
6 | CCCC(=O)Oc1cc(C)c2c(c1C)[C@@H]1OC(=O)[C@@H](C)[C@@H]1CC2 | Non-Toxic | Non-Toxic | 28.5 | 12.5 | Non-Toxic | Non-Toxic | 35.4 | 71.9 | Non-Toxic | 69.8 | 38 | Non-Toxic
7 | Cc1cc(OC(=O)CCC(=O)Nc2ccccc2F)c(C)c2c1CC[C@H]1[C@H](C)C(=O)O[C@@H]21 | Non-Toxic | Non-Toxic | 16.7 | 21 | Non-Toxic | Non-Toxic | 44 | 66.7 | Non-Toxic | 77.9 | 41.7 | Non-Toxic
8 | COc1cc(C)c2c(c1C)[C@@H]1OC(=O)[C@@H](C)[C@@H]1CC2 | Toxic | Toxic | 50 | 42 | Toxic | Toxic | 19.1 | 16.1 | Toxic | 21 | 23.2 | Toxic
